Measured values as given in ChEMBL document CHEMBL1649373, “Candimine-induced cell death of the amitochondriate parasite Trichomonas vaginalis” (2010).
Calls of active or inactive are those of the source.

Assays:
Trichomonas vaginalis [1] = test: Induction of striking morphological alteration in Trichomonas vaginalis TV-VP60 assessed as elongated nucleus at 250 uM after 24 hrs by transmission electron microscopic analysis; format: functional, organism-based
Trichomonas vaginalis [2] = test: Induction of striking morphological alteration in Trichomonas vaginalis TV-VP60 assessed as effect on golgi apparatus at 250 uM after 6 hrs by transmission electron microscopic analysis; format: functional, organism-based
Trichomonas vaginalis [3] = test: Induction of striking morphological alteration in Trichomonas vaginalis TV-VP60 assessed as change in shape of hydrogenosomes at 250 uM after 6 to 24 hrs by transmission electron microscopic analysis; format: functional, organism-based
Trichomonas vaginalis [4] = test: Cell cycle arrest in Trichomonas vaginalis TV-VP60 assessed as accumulation at S phase at 250 uM after 6 hrs using Annexin V FITC and propidium iodide staining by flow cytometry relative to control; format: functional
Method in brief: (§1)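 TV-VP60 trophozoites (fresh clinical isolate) exposed to 250 µM for 6 h or 24 h; cell-cycle distribution measured by flow cytometry and compared with untreated trophozoites.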

Trichomonas vaginalis [5] = test: Induction of striking morphological alteration in Trichomonas vaginalis TV-VP60 assessed as degenerated cytoplasm matrix at 250 uM after 24 hrs by transmission electron microscopic analysis; format: functional, organism-based
Trichomonas vaginalis [6] = test: Growth inhibition of Trichomonas vaginalis TV-VP60 at 250 uM using initial inoculum of 1.0 x 10^5 trophozoites/mL; format: functional, organism-based
Method in brief: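 Kinetic growth curve of TV-VP60 trophozoites with 250 µM present, starting from initial inocula of 1.0 × 10^5 or 5.0 × 10^4 trophozoites/mL. Untreated parasites served as control.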

Trichomonas vaginalis [7] = test: Growth inhibition of Trichomonas vaginalis TV-VP60 at 250 uM using initial inoculum of 5 x 10^5 trophozoites/mL; format: functional, organism-based
Trichomonas vaginalis [8] = test: Growth inhibition of Trichomonas vaginalis TV-VP60 at 250 uM treated followed by washout measured after 48 hrs growth period; format: functional, organism-based
Method in brief: (§2)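 TV-VP60 trophozoites treated with 250 µM for 12 or 24 h, centrifuged, and the pellet reinoculated into fresh medium without alkaloid. Growth was then followed as a kinetic curve. Untreated trophozoites went through the same procedure for comparison.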

Trichomonas vaginalis [9] = test: Induction of striking morphological alteration in Trichomonas vaginalis TV-VP60 assessed as pseudocysts at flagella internalization stage at 5 uM after 24 hrs by scanning electron microscopic analysis; format: functional, organism-based
Trichomonas vaginalis [10] = test: Induction of striking morphological alteration in Trichomonas vaginalis TV-VP60 assessed as loss of original shape of parasites with some fissures on the surface at 250 uM by scanning electron microscopic analysis; format: functional, organism-based; conditions: TDE = time-dependent effect
Method in brief: (§3)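 Surface morphology of TV-VP60 trophozoites exposed to 250 µM for 6 h and 24 h was examined by scanning electron microscopy.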

Trichomonas vaginalis [11] = test: Cell cycle arrest in Trichomonas vaginalis TV-VP60 assessed as accumulation at G2 phase at 250 uM after 24 hrs using Annexin V FITC and propidium iodide staining by flow cytometry relative to control; format: functional; method in brief: as §1
Trichomonas vaginalis [12] = test: Growth inhibition of Trichomonas vaginalis TV-VP60 at 250 uM treated followed by washout measured after 12 hrs growth period; format: functional, organism-based; method in brief: as §2
Trichomonas vaginalis [13] = test: Induction of striking morphological alteration in Trichomonas vaginalis TV-VP60 assessed as change in intracellular localization of hydrogenosomes at 250 uM after 6 to 24 hrs by transmission electron microscopic analysis; format: functional, organism-based
Trichomonas vaginalis [14] = test: Induction of striking morphological alteration in Trichomonas vaginalis TV-VP60 assessed as striate vacuolization close to nucleus at 250 uM after 24 hrs by transmission electron microscopic analysis; format: functional, organism-based
Trichomonas vaginalis [15] = test: Cytotoxicity against Trichomonas vaginalis TV-VP60 at 2.5 uM to 1 mM after 24 hrs by trypan blue exclusion assay; format: functional, organism-based
Method in brief: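 Dose-response run on 5.0 × 10^5 TV-VP60 trophozoites/mL (fresh clinical isolate), concentrations 2.5 to 1000 µM, 24 h exposure, viable trophozoites counted. Vehicle control included; metronidazole 50 µM used as positive control.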

Trichomonas vaginalis [16] = test: Cell cycle arrest in Trichomonas vaginalis TV-VP60 assessed as accumulation at G2 phase at 250 uM after 6 hrs using Annexin V FITC and propidium iodide staining by flow cytometry relative to control; format: functional; method in brief: as §1
Trichomonas vaginalis [17] = test: Induction of striking morphological alteration in Trichomonas vaginalis TV-VP60 assessed as effect on endoplasmic reticulum at 250 uM after 6 hrs by transmission electron microscopic analysis; format: functional, organism-based
Trichomonas vaginalis [18] = test: Induction of striking morphological alteration in Trichomonas vaginalis TV-VP60 assessed as hydrogenosomes on autophagic vacuoles at 250 uM after 24 hrs by transmission electron microscopic analysis; format: functional, organism-based
Trichomonas vaginalis [19] = test: Cell cycle arrest in Trichomonas vaginalis TV-VP60 assessed as accumulation at G1 phase at 250 uM after 6 hrs using Annexin V FITC and propidium iodide staining by flow cytometry relative to control; format: functional; method in brief: as §1
Trichomonas vaginalis [20] = test: Cell cycle arrest in Trichomonas vaginalis TV-VP60 assessed as accumulation at S phase at 250 uM after 24 hrs using Annexin V FITC and propidium iodide staining by flow cytometry relative to control; format: functional; method in brief: as §1
Trichomonas vaginalis [21] = test: Induction of phosphatidylserine exposure in Trichomonas vaginalis TV-VP60 at 250 uM after 6 to 24 hrs by Annexin V-FITC staining; format: functional, organism-based
Trichomonas vaginalis [22] = test: Induction of striking morphological alteration in Trichomonas vaginalis TV-VP60 assessed as change in size of hydrogenosomes at 250 uM after 6 to 24 hrs by transmission electron microscopic analysis; format: functional, organism-based
Trichomonas vaginalis [23] = test: Cell cycle arrest in Trichomonas vaginalis TV-VP60 assessed as accumulation at G1 phase at 250 uM after 24 hrs using Annexin V FITC and propidium iodide staining by flow cytometry relative to control; format: functional; method in brief: as §1
Trichomonas vaginalis [24] = test: Induction of vacuolization formation in Trichomonas vaginalis TV-VP60 at 250 uM after 6 to 24 hrs by flow cytometry; format: functional, organism-based
Method in brief: (§4)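 TV-VP60 trophozoites exposed to 250 µM for 6 h and 24 h. Cell size and granularity were read by flow cytometry, with granularity taken as the vacuolization rate.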

Trichomonas vaginalis [25] = test: Induction of striking morphological alteration in Trichomonas vaginalis TV-VP60 assessed as formation of multinucleated cells at 250 uM after 24 hrs by transmission electron microscopic analysis; format: functional, organism-based
Trichomonas vaginalis [26] = test: Induction of apoptosis in Trichomonas vaginalis TV-VP60 assessed as DNA fragmentation at 250 uM after 6 to 24 hrs by agarose gel electrophoresis; format: functional, organism-based
Method in brief: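 Genomic DNA from TV-VP60 trophozoites treated with 250 µM for 6 h and 24 h was analysed by electrophoresis alongside untreated parasites.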

Trichomonas vaginalis [27] = test: Induction of striking morphological alteration in Trichomonas vaginalis TV-VP60 assessed as large peripheral vacuoles between plasma membrane and cytoplasm at 250 uM after 24 hrs by transmission electron microscopic analysis; format: functional, organism-based
Trichomonas vaginalis [28] = test: Effect on alteration in size of trophozoites in Trichomonas vaginalis TV-VP60 at 250 uM after 6 to 24 hrs by flow cytometry; format: functional, organism-based; method in brief: as §4
Trichomonas vaginalis [29] = test: Induction of striking morphological alteration in Trichomonas vaginalis TV-VP60 assessed as loss of original shape of parasites with some fissures on the surface at 250 uM after 6 hrs by scanning electron microscopic analysis; format: functional, organism-based; method in brief: as §3
Trichomonas vaginalis [30] = test: Induction of striking morphological alteration in Trichomonas vaginalis TV-VP60 assessed as abnormal shape of nucleus at 250 uM after 24 hrs by transmission electron microscopic analysis; format: functional, organism-based
Trichomonas vaginalis [31] = test: Induction of apoptosis in Trichomonas vaginalis TV-VP60 assessed as formation of apoptotic bodies at 250 uM after 6 to 24 hrs by flow cytometry; format: functional, organism-based
Trichomonas vaginalis [32] = test: Induction of striking morphological alteration in Trichomonas vaginalis TV-VP60 assessed as loss of original shape of parasites with some fissures on the surface at 250 uM after 24 hrs by scanning electron microscopic analysis; format: functional, organism-based; method in brief: as §3
Trichomonas vaginalis [33] = test: Cytotoxicity against Trichomonas vaginalis TV-VP60 at 50 uM after 24 hrs by trypan blue exclusion assay; format: functional

COc1c2c(cc3c1C(=O)O[C@H]1[C@@H]3[C@H]3C(=C[C@@H]1O)CCN3C)OCO2 [CANDIMINE]
inactive: Activity (Trichomonas vaginalis [2]) | Activity (Trichomonas vaginalis [5]) | growth inhibition (GI) (Trichomonas vaginalis [8]) | growth inhibition (GI) (Trichomonas vaginalis [12]) | Activity (Trichomonas vaginalis [17]) | Activity (Trichomonas vaginalis [21]) | Activity (Trichomonas vaginalis [25]) | Activity (Trichomonas vaginalis [26]) | Activity (Trichomonas vaginalis [28]) | Activity (Trichomonas vaginalis [31])
34.39%: Activity (Trichomonas vaginalis [19])
58.97%: Activity (Trichomonas vaginalis [11])
22.66%: Activity (Trichomonas vaginalis [23])
19.89%: Activity (Trichomonas vaginalis [4])
44.2%: Activity (Trichomonas vaginalis [16])
19.49%: Activity (Trichomonas vaginalis [20])
active: Activity (Trichomonas vaginalis [1]) | Activity (Trichomonas vaginalis [3]) | growth inhibition (GI) (Trichomonas vaginalis [6]) | growth inhibition (GI) (Trichomonas vaginalis [7]) | Activity (Trichomonas vaginalis [9]) | Activity (Trichomonas vaginalis [10]) tde | Activity (Trichomonas vaginalis [13]) | Activity (Trichomonas vaginalis [14]) | Activity (Trichomonas vaginalis [15]) | Activity (Trichomonas vaginalis [18]) | Activity (Trichomonas vaginalis [22]) | Activity (Trichomonas vaginalis [24]) | Activity (Trichomonas vaginalis [27]) | Activity (Trichomonas vaginalis [29]) | Activity (Trichomonas vaginalis [30]) | Activity (Trichomonas vaginalis [32])

Cc1ncc([N+](=O)[O-])n1CCO [METRONIDAZOLE]
100%: Activity (Trichomonas vaginalis [33])
